The results in this text go back to ChEMBL document CHEMBL1145517, “Kinetic characterization of squalene synthase from Trypanosoma cruzi: selective inhibition by quinuclidine derivatives” (Antimicrob Agents Chemother, 2007).

Bounds are passed on as bounds.

Data set [1] can be described thus: Inhibition of Trypanosoma cruzi recombinant squalene synthase. The gist of the method:
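The enzyme was purified His-tagged T. cruzi SQS expressed in E. coli, truncated by 24 N-terminal and 36 C-terminal residues. Activity was measured as [3H]FPP-to-[3H]squalene conversion in pH 7.4 MOPS-NaOH with 20 mM MgCl2, 5 mM CHAPS, 1% Tween 80, 10 mM DTT, 0.25 mM NADPH and 0.5 μM FPP, 5 min at 37°C. Reactions were stopped with NaOH, squalene was separated by silica TLC and counted by scintillation, and IC50 was curve-fitted.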

Data set [2] can be described thus: Selectivity index, ratio of IC50 for human recombinant squalene synthase over IC50 for Trypanosoma cruzi squalene synthase. The gist of the method:
(§1)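 T. cruzi enzyme was purified TcSQS24/36; human SQS was E. coli extract expressing pHSS16. Stopped with NaOH, squalene carrier added, TLC in toluene-ethyl acetate 9:1, squalene zone counted by scintillation. Index = human IC50 / T. cruzi IC50.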

In data set [3] the target is T1, Squalene synthase (Homo sapiens, UniProt P37268).
T1 sequence (P37268 whole entry): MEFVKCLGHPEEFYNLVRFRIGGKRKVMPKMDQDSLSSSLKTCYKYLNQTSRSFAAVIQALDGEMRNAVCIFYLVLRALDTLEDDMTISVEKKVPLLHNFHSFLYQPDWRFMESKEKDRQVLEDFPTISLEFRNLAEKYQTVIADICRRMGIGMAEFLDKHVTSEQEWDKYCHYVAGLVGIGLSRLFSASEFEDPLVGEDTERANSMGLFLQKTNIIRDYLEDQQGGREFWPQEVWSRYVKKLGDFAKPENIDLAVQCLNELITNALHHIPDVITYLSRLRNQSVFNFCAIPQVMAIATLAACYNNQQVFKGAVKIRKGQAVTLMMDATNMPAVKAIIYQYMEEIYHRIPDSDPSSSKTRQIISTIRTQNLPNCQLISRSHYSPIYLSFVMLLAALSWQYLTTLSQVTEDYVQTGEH
In words: Inhibition of human recombinant squalene synthase. The gist of the method: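 The enzyme source was extracts of E. coli expressing truncated human SQS. Activity was measured as [3H]FPP-to-squalene conversion at 0.5 μM FPP and 0.25 mM NADPH in pH 7.4 MOPS-NaOH with MgCl2, CHAPS, Tween 80 and DTT, for 5 min at 37°C. Reactions were stopped with NaOH, squalene was separated by silica TLC (toluene-ethyl acetate 9:1) and counted by scintillation, and IC50 was curve-fitted.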

The subject of data set [4] is Trypanosoma cruzi. In words: Antitrypanosomal activity against intracellular Trypanosoma cruzi amastigotes in rat L6 cells. Type of data set: functional, organism-based. The gist of the method:
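L6 rat myoblasts were seeded at 2,000 cells/well in RPMI 1640 with 10% FBS and 2 mM L-glutamine. After 24 h, 5,000 Tulahuen C2C4 trypomastigotes expressing lacZ were added with twofold serial drug dilutions. Plates were incubated 4 days at 37°C in 5% CO2. CPRG/Nonidet was then added, and colour was read at 540 nm after 2–4 h. IC50 came from the sigmoidal inhibition curve.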

In data set [5] the test system is Saccharomyces cerevisiae. Description: Activity of Saccharomyces cerevisiae C-terminal truncated squalene synthase.
In data set [6] the test system is Trypanosoma cruzi. Description: Activity of Trypanosoma cruzi truncated squalene synthase 24/36. The gist of the method:
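Purified N-His-tagged TcSQS24/36 (E. coli, IMAC then MonoQ) in 50 mM MOPS-NaOH pH 7.4, 20 mM MgCl2, 5 mM CHAPS, 1% Tween 80, 10 mM DTT, 0.025 mg/ml BSA. [3H]FPP to [3H]squalene, 5 min at 37°C. FPP Km: 1–20 μM FPP with 2 mM NADPH. NADPH Km: 5–400 μM NADPH with 20 μM FPP. Nonlinear hyperbolic fits.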

Data set [7] has as its system Trypanosoma cruzi. In words: Activity of Trypanosoma cruzi glycosomal squalene synthase.
Data set [8] relates to Trypanosoma cruzi. In words: Activity of Trypanosoma cruzi microsomal or mitochondrial squalene synthase.
Data set [9] deals with Leishmania mexicana. Description: Activity of Leishmania mexicana glycosomal squalene synthase.
Data set [10] deals with Leishmania mexicana. In words: Activity of Leishmania mexicana microsomal or mitochondrial squalene synthase.
Data set [11] is described as follows: Selectivity index, ratio of IC50 for rat L6 cells over IC50 for intracellular Trypanosoma cruzi amastigotes. Type of data set: functional.
Data set [12] relates to L6. In words: Growth inhibition of rat L6 cells. Type of data set: cell-based.
The species named for data set [13] is Homo sapiens. Description: Activity of human double-truncated squalene synthase. The gist of the method:
as §1

Substrate in data set [14]: CC(C)=CCC/C(C)=C/CC/C(C)=C/COP(=O)(O)OP(=O)(O)O
In words: (§2) Activity of human full length squalene synthase expressed in baculovirus.

Substrate in data set [15]: NC(=O)c1ccc[n+]([C@@H]2O[C@H](COP(=O)([O-])OP(=O)(O)OC[C@H]3O[C@@H](n4cnc5c(N)ncnc54)[C@H](OP(=O)(O)O)[C@@H]3O)[C@@H](O)[C@H]2O)c1
Described as §2.

What is called IC50 is the midpoint of a concentration-inhibition curve. In general, Km refers to the substrate concentration at which the rate is half of its maximum. The term Vmax denotes the top rate of the reaction or transport when substrate is in excess.

Turning to `COCCCOc1ccc(C#C[C@@]2(O)CN3CCC2CC3)c(Cc2ccccc2)n1`, the concentration for half-maximal inhibition (IC50) is 3.52 nM in data set [1], 6 nM in [3] and 11 nM in data set [4]. For the same molecule, the Ratio IC50 in data set [2] amounted to 1.7.

For `NC(=O)c1ccc[n+]([C@@H]2O[C@H](COP(=O)([O-])OP(=O)(O)OC[C@H]3O[C@@H](n4cnc5c(N)ncnc54)[C@H](OP(=O)(O)O)[C@@H]3O)[C@@H](O)[C@H]2O)c1`, the Km in [5] worked out at 530 µM; in [6] it was 23.3 µM; in data set [7], 40 µM; in data set [8] it was 33 µM; in data set [9], 62 µM; in data set [10], 57 µM. The maximum rate (Vmax) in data set [6] amounted to 1850 nmol/min/mg; in data set [7], 0.43 nmol/min/mg; in data set [8], 0.76 nmol/min/mg; in data set [9], 0.58 nmol/min/mg; in data set [10] it was 0.84 nmol/min/mg.

`C1=C(Cc2ccc(-c3ccccc3)cc2)C2CCN1CC2`: the IC50 is 730 nM in data set [1], over 20000 nM in data set [3], 4700 nM in data set [4] and 20500 nM in data set [12]. Also, the “Ratio IC50” value in [11] was 4.4; in [2], over 27.

Turning to `O[C@]1(C#Cc2cccc(OCc3ccccc3)c2)CN2CCC1CC2`, the IC50 in data set [1] is 1500 nM; in data set [3] it was over 20000 nM; in data set [4] it was 9600 nM; in [12] it was 45000 nM. Moreover, the “Ratio IC50” value in data set [11] is 4.7; in data set [2] it was over 13.

Turning to `CO[C@H]1CN(c2ccc(C#C[C@@]3(O)CN4CCC3CC4)c(Cc3ccccc3)n2)C[C@H]1O`, the values for the IC50 in data set [1], in data set [3] and in data set [4] were 0.84 nM, 1.5 nM and 8 nM, respectively. Also, the Ratio IC50 in data set [2] was 1.8.

As for `C(#Cc1ccc(OCc2ccccc2)cc1)C1=CN2CCC1CC2`, the IC50 in data set [1] was 830 nM; in data set [3], 250 nM; in data set [4] it was 3100 nM; in data set [12] it was 47200 nM. Besides, the “Ratio IC50” value amounted to 15 in data set [11] and 0.3 in data set [2].

For the molecule `CC(C)=CCC/C(C)=C/CC/C(C)=C/COP(=O)(O)OP(=O)(O)O`, the Km was 2.5 µM in data set [5]; 5.25 µM in [6]; 2.8 µM in [7]; 2.8 µM in [13]; 2.3 µM in data set [8]; 3.2 µM in data set [9]. In [10], the Michaelis-Menten constant (Km) stood at 2.8 µM. For the same molecule, the Vmax amounted to 1430 nmol/min/mg in [6]; 0.97 nmol/min/mg in data set [7]; 1.18 nmol/min/mg in data set [8]; 0.75 nmol/min/mg in data set [9]; 0.98 nmol/min/mg in data set [10].

As to `CCOC(=O)c1ccc(C2=CN3CCC2CC3)cc1`, the IC50 in [1] was 50 nM; in data set [3], 7000 nM. Also, the results for the “Ratio IC50” value in data set [11] and in data set [2] were 17 and 140, respectively.

B1: Squalene synthase (Homo sapiens), P37268 (protein)
chain: MEFVKCLGHPEEFYNLVRFRIGGKRKVMPKMDQDSLSSSLKTCYKYLNQTSRSFAAVIQALDGEMRNAVCIFYLVLRALDTLEDDMTISVEKKVPLLHNFHSFLYQPDWRFMESKEKDRQVLEDFPTISLEFRNLAEKYQTVIADICRRMGIGMAEFLDKHVTSEQEWDKYCHYVAGLVGIGLSRLFSASEFEDPLVGEDTERANSMGLFLQKTNIIRDYLEDQQGGREFWPQEVWSRYVKKLGDFAKPENIDLAVQCLNELITNALHHIPDVITYLSRLRNQSVFNFCAIPQVMAIATLAACYNNQQVFKGAVKIRKGQAVTLMMDATNMPAVKAIIYQYMEEIYHRIPDSDPSSSKTRQIISTIRTQNLPNCQLISRSHYSPIYLSFVMLLAALSWQYLTTLSQVTEDYVQTGEH
In the case of B1, in data set [14], the Km was determined as 2.3 µM and the maximal velocity (Vmax) is 4800 nmol/min/mg. In [15], the Km was 430 µM and the Vmax is 3800 nmol/min/mg.
